HKDC1 act – HKDC1 hexokinase activators, primary screen, biochemical, fluorescence, uHTS | Q2TB90 | recombinant HKDC1, G6PDH/diaphorase resazurin fluorescence; stronger effect = lower value | activity change, negative = activation, % at 20 µM | actives 0.056% (n = 340,000) | AID 493187, 2011;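 active = activation of 40% or more at 20 µM, a change of -40% or lower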
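Material: in-house human HKDC1 enzyme, G6PDH and diaphorase coupling enzymes | Quantity: HKDC1 at 5 µg/mL final | Medium: Tris buffer at pH 8.0 containing MgCl2 | Compound dosing: 20 µM single dose | Schedule: 90 min reaction at room temperature, dark | Measured by: Resorufin fluorescence, 525/613 nm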
Numbers stand for hits; i = inactive. A selection follows.

SMILES	HKDC1 act
COc1cc(OC)c(OC)cc1CCC(C)NCCC(c1ccccc1)c1ccccc1 (configuration not stated)	i
COc1ccc(C2=CC3=C(Br)C(=O)C(C)(OC(=O)c4ccco4)C(=O)C3=CO2)cc1 (configuration not stated)	i
CCOc1ccc(/C=C2/SC(=S)N(CCC(=O)Nc3ccc(C(=O)O)cc3)C2=O)cc1	i
Cc1nc2sc3c(NCc4ccco4)ncnc3c2c2c1COC(C)(C)C2	i
O=C1C(Cl)=C(NC(=O)c2ccccc2)C(=O)C(Cl)=C1NC(=O)c1ccccc1	i
Cc1cc2c(N)cccc2nn1	i
CC1(C)Cc2c(c(N3CCOCC3)nc3sc4c(NCC5CCCO5)nnnc4c23)CS1 (configuration not stated)	i
CC(CCC(C)C(C)(C)C)[C@@H]1CC[C@H]2C3C[C@H](OS(O)(=S)=S)[C@H]4C[C@H](OS(O)(=S)=S)[C@@H](OS(O)(=S)=S)C[C@]4(C)[C@H]3CC[C@]12C (some centres not stated) (tested in a mixture with another compound)	i
O=C1/C(=C/Nc2cccc([N+](=O)[O-])c2)CCc2ccccc21	i
C[n+]1c(-c2ccccc2)cc2c(=Cc3ccc([N+](=O)[O-])cc3)c3ccccc3n21	i
O=C1C(=C(I)I)c2ccccc2-c2ccccc21	i
COC(=O)c1ccc(CCc2cc(O)c(Br)cc2O)cc1	i
CC(=NNC(=S)N1CC2CCC(CC2)C1)c1ccncn1	-54
COc1ccc2c(c1)c(=O)oc1c(C)c(OCc3cc(C(=O)O)oc3C)ccc12	i
O=C(O)c1cccc(-n2cccc2/C=C2/NC(=O)N(c3ccc(Cl)cc3)C2=O)c1	i
NC1=CC(=O)C(=O)c2ccccc21	i
CSc1nc(N(CCO)CCO)c2sc3nc(-c4ccco4)c4c(c3c2n1)CCC4	i
COCCNc1ccc([N+](=O)[O-])cc1C(=O)Nc1cccc(C)n1	-58
COc1ccc(-c2csc(Nc3ccc(S(N)(=O)=O)cc3)n2)cc1	-42
CN(C)c1ccc2nc3ccc(=[N+](C)C)cc-3sc2c1	i
Cc1[nH]n(-c2ccccc2)c(=O)c1/C=N/Nc1nncc(-c2ccccc2)n1	-47
Cc1sc(-c2ccccn2)nc1OC(=O)c1ccc(F)cc1F	-50
COc1cc(/C=C2\SC(=S)N(c3cccnc3)C2=O)ccc1O	i
CC[n+]1c(/C=C2\Sc3ccccc3N2C)ccc2cccc(C)c21	-40
CCCc1nc2oc3c(OC)ncnc3c2c2c1COC(C)(C)C2	i
SMILES	HKDC1 act
Cc1cc(O)c(C=O)c2c1C(=O)Oc1c(CO)c(O)c3c(c1O2)C(O)OC3=O (configuration not stated)	i
NC(=S)N/N=C/c1ccc(Br)o1	-55
O=C1C(SCCO)=C(SCCO)C(=O)c2ccccc21	i
Cc1cc(C(=O)N=Nc2c(O)n(C(C)C)c3ccccc23)n[nH]1	i
CC(=O)NC1=C(N(C)C2CCS(=O)(=O)C2)C(=O)c2ccccc2C1=O (configuration not stated)	i
CCCCN(CCCC)C(=S)N/N=C/c1c(C)[nH]n(-c2ccccc2)c1=O	-41
O=C(/C=C/c1ccc(Cl)cc1)c1ccc([N+](=O)[O-])o1	i
CCCOc1ccc(/C=N/NC(=S)Nc2ccccc2[N+](=O)[O-])c(O)c1	-48
COc1cc(N=c2ssnc2Cl)cc(OC)c1OC	-100
O=C(NN1CCOCC1)c1ccc(Cl)c([N+](=O)[O-])c1	i
COc1cccc2c1C(=O)C=C(C)C2=O	-43
Cc1cc(C)n(Cc2ccc(C(=O)N/N=C/c3ccc(-c4ccc([N+](=O)[O-])cc4)o3)o2)n1	i
Cc1nc(COC(=O)c2cc(O)c3ccccc3c2O)cs1	i
COCC(=O)OC1CCn2c1nc1c2C(=O)C(C)=C(NC(C)=O)C1=O (configuration not stated)	i
O=C1C=C(N(CCO)Cc2ccccc2)c2ccccc2C1=O	i
Cc1cc(C)n2nc(SCc3nnc(SCc4ccccc4Cl)s3)nc2n1	i
O=c1oc2cc(Oc3c([N+](=O)[O-])cc(C(F)(F)F)cc3[N+](=O)[O-])ccc2c2c1CCCC2	i
O=C(OCn1ncc(Cl)c(Cl)c1=O)c1ccc(C(F)(F)F)cc1	i
O=C(OCC(=O)N1CCN(C(=O)c2ccco2)CC1)c1cc(-c2ccccc2)nc2ccccc12	i
Cn1c(SSc2ccc(-c3cccnc3)n2C)ccc1-c1cccnc1	-341
CCOc1ccc(CCNC(=O)c2ccc3c(=O)[nH]c4c(C(=O)NC(C)C)sc(=S)n4c3c2)cc1	i
NC(=NCCCCCCN=C(N)/N=C(\N)Nc1ccc(Cl)cc1)/N=C(\N)Nc1ccc(Cl)cc1	i
O=C(C#Cc1ccccc1)c1cccc([N+](=O)[O-])c1	i
COc1cc(N=c2ssnc2Cl)cc(OC)c1	-51
CC1(C)CC[C@]2(C(=O)n3ccnc3)CC[C@]3(C)[C@H](C(=O)C=C4[C@@]5(C)C=C(C#N)C(=O)C(C)(C)[C@@H]5CC[C@]43C)[C@@H]2C1	i
SMILES	HKDC1 act
CC1=NOC(=O)/C1=C\c1ccc(-c2cccc(Cl)c2)o1	i
COc1cc([N+](=O)[O-])ccc1-c1ccc(/C=C2\C(=O)ON=C2c2ccccc2)o1	i
O=C1C(Nc2ccccc2)=C/C(=N/S(=O)(=O)c2cccs2)c2ccccc21	i
CCN(CC)c1ccc(NC(=O)c2ccccc2Br)cc1S(=O)(=O)Nc1ccccc1OC	-43
CC1=NOC(=O)/C1=C\c1ccc(-c2ccc(Br)cc2)o1	i
CCCc1nc2c(c(=O)c3ccccc3n2C)c(=O)n1-c1ccc(F)cc1	i
CC(C)c1nc2oc3c(NCCO)ncnc3c2c2c1COC(C)(C)C2	i
COc1cc(SC#N)ccc1N=Cc1c(C)[nH]n(-c2ccc(Cl)cc2)c1=O	-41
O=C(c1c[nH]c(C(=O)C(Cl)(Cl)Cl)c1)c1ccccc1F	i
CCOc1ccc2c(ccc(/C=C/c3cc(C)c4cccnc4c3O)[n+]2C)c1	i
COc1cc(/C=C2\SC(=Nc3ccc(Cl)c(C(=O)O)c3)NC2=O)c(Br)c(Br)c1O	i
NS(=O)(=O)c1ccc(N/N=C/c2ccc(O)c(O)c2O)c([N+](=O)[O-])c1	i
CCCCNC(=O)c1sc(=S)n2c1[nH]c(=O)c1ccccc12	i
NC1=C(Cl)C(=O)c2ccc(S(N)(=O)=O)cc2C1=O	-134
CCCc1nc2oc3c(NCCOCCO)ncnc3c2c2c1COC(C)(C)C2	i
O=C1C(Cl)=C(N2CCC(C(=O)O)CC2)C(=O)c2ccccc21	i
O=C(O)COc1ccc(/C=N/NC(=O)c2ccc(-c3csc(Nc4ccc(Cl)cc4)n3)cc2)cc1	i
Cc1ccc(SC2=C(Sc3ccc(C)cc3)C(=O)c3ccccc3C2=O)cc1	i
COc1cc2c(C#N)c(N3CCc4ccccc4C3)nc(N)c2c(N)n1	i
CN(C)CC1CCC/C(=C\c2ccc(OC(=O)c3ccc(Cl)cc3)cc2)C1=O (configuration not stated)	i
O=C1C(C2=C(O)c3ccccc3C2=O)=Nc2ccccc21	-242
COC(=O)CCC(=O)OC1(C)C(=O)C2=CN(c3ccccc3)C(c3ccc(OC)cc3)=CC2=C(Br)C1=O (configuration not stated)	i

Compound activity deposited in PubChem BioAssay by Sanford-Burnham Center for Chemical Genomics.
